Three compounds from ChEMBL document CHEMBL1158769, “Macrophage activating effects of new alkamides from the roots of Echinacea species” (J Nat Prod, 2005) can be followed below.

Data set [1] is described as follows: Toxicity in mouse RAW264.7 cells by MTT assay. The data set is classed as cell-based. The following applies: read-out: TD50 (the source's name). The method, boiled down:
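RAW 264.7 cells exposed to a range of alkamide concentrations for 24 h, or for 4 h followed by 24 h in fresh medium. Cells washed, labeled with MTT for 4 h, lysed in DMSO, formazan read at A540. Viability = Exp-OD/Control-OD × 100%, with control at the same cell number.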

For another data set, the system named is RAW264.7. Briefly: Inhibition of LPS-stimulated NO production in mouse RAW264.7 cells. The data set is classed as functional. Particulars: read-out: ID50 (the source's name). The method, boiled down:
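In some runs the compound medium was removed and the cells washed before LPS. Supernatant nitrite measured by Griess reagent at A550. Relative NO = (Exp-OD − Control-OD)/(LPS-OD − Control-OD) × 100%.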

In brackets after ≈: the same amount, converted by molar mass.

Regarding `CCCCCCC/C=C/C=C/C(=O)NCC(C)C`, the CC50 in data set [1] is 12.5 µg/mL (≈ 49.7 µM). Moreover, the IC50 in the data set on RAW264.7 turned out to be 6 µg/mL (≈ 23.9 µM).

Consider `C/C=C/C=C\CC/C=C/C=C/C(=O)NCC(C)C`, for which, in data set [1], the CC50 came to 50 µg/mL (≈ 202 µM). For the same compound, the IC50 in the data set with RAW264.7 is 6 µg/mL (≈ 24.3 µM).

In the case of `C/C=C\C=C/CC/C=C/C=C/C(=O)NCC(C)C`, the CC50 in data set [1] is 50 µg/mL (≈ 202 µM). In the data set with RAW264.7, the IC50 stood at 6 µg/mL (≈ 24.3 µM).
